# In PMC4464187 (EXCLI Journal, 2014):
# Where two headings read alike, the source gives them in different places.
# Key:
# [1] = system: TNF-α levels in the plasma; experiment: Measurement of TNF-α production in plasma of LPS-treated SD rats; type: in vivo, female Sprague Dawley rats; conditions: LPS 5 mg/Kg i.p., blood 2 h after LPS; for TNF-α plasma level: LPS group 1623 pg/mL
# Summary of the method: (§1)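 Female Sprague Dawley rats, 200-250 g, n = 5 per group. Oral doses are given at 12 h intervals: test compound at 20 and 40 mg/Kg, vehicle 10 % Tween 80, or dexamethasone 5 mg/Kg as positive control. LPS 5 mg/Kg is given i.p. 2 h after the final dose. Blood is taken 2 h (TNF-α) or 6 h (IL-1ß) after LPS. Plasma is assayed by rat sandwich ELISA. Mean ± SD, one-way ANOVA with Dunnett's test.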
# [2] = system: IL-1ß levels in the plasma; experiment: Measurement of IL-1ß production in plasma of LPS-treated SD rats; type: in vivo, female Sprague Dawley rats; conditions: LPS 5 mg/Kg i.p., blood 6 h after LPS; for IL-1ß plasma level: LPS group 912 pg/mL
# Summary of the method: as §1
# [3] = system: TNF-α production in LPS stimulated RAW 264.7 cells; experiment: TNF-α assay; type: cell-based; conditions: Mus musculus, RAW264.7, 6 h, read-out: IC50 for inhibition of TNF-α RAW 264.7
# [4] = system: TNF-α production in LPS stimulated J774A.1 cells; experiment: TNF-α assay; type: cell-based; conditions: Mus musculus, J774.A1, 6 h, read-out: IC50 for inhibition of TNF-α J774A.1
# Summary of the method: (§2)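 Cells cultured in DMEM with heat-inactivated 10 % FBS, penicillin and streptomycin at 37 °C, 5 % CO2. Test compound in DMSO/water is added at several concentrations for 1 h, then LPS (E. coli 026:B6) 1 µg/mL is added. Incubation runs 6 h for TNF-α and 12 h for IL-1ß. Supernatant cytokine is measured by mouse sandwich ELISA at 450 nm, with curcumin and dexamethasone as standards. Triplicates.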
# [5] = system: IL-1ß production in LPS stimulated RAW 264.7 cells; experiment: IL-1ß assay; type: cell-based; conditions: Mus musculus, RAW264.7, 12 h, read-out: IC50 for inhibition of IL-1β RAW 264.7
# Summary of the method: as §2
# [6] = system: IL-1ß production in LPS stimulated J774A.1 cells; experiment: IL-1ß assay; type: cell-based; conditions: Mus musculus, J774.A1, 12 h, read-out: IC50 for inhibition of IL-1β J774A.1
# [7] = system: NO release in LPS stimulated RAW 264.7 cells; experiment: NO inhibitory assay; type: cell-based; conditions: Mus musculus
# Summary of the method: (§3)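 Cells are kept in DMEM with 10 % heat-inactivated FBS and antibiotics under 5 % CO2 at 37 °C. They are pretreated 1 h with varied concentrations of test compound (DMSO/water), then stimulated with 1 µg/mL LPS (E. coli 026:B6) for 24 h at 37 °C. Supernatant is mixed 1:1 with modified Griess reagent for 30 min and read at 540 nm. Curcumin and L-NAME serve as standards. Triplicates.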
# [8] = system: NO release in LPS stimulated J774A.1 cells; experiment: NO inhibitory assay; type: cell-based; conditions: Mus musculus, J774.A1, 24 h, read-out: IC50 for NO inhibition J774A.1
# Summary of the method: as §3
# [9] = RAW264.7, 24 h, read-out: IC50 for NO inhibition RAW 264.7
# [10] = RAW264.7, read-out: IC50 for NO inhibition, range over both cells
Compound,IC50 [3] [µM],IC50 [4] [µM],IC50 [5] [µM],IC50 [6] [µM],"IC50 [7, 9] [µM]","IC50 [7, 10] [µM]",IC50 [8] [µM],reduction of TNF-α production ([1]; 5 mg/kg p.o.) [%],TNF-α plasma level ([1]; 5 mg/kg p.o.) [pg/mL],reduction of IL-1ß production ([2]; 5 mg/kg p.o.) [%],IL-1ß plasma level ([2]; 5 mg/kg p.o.) [pg/mL],reduction of TNF-α production ([1]; 40 mg/kg p.o.) [%],TNF-α plasma level ([1]; 40 mg/kg p.o.) [pg/mL],reduction of IL-1ß ([2]; 40 mg/kg p.o.) [%],IL-1ß plasma level ([2]; 40 mg/kg p.o.) [pg/mL]
"C[C@@H]1C[C@H]2[C@@H]3CCC4=CC(=O)C=C[C@]4(C)[C@@]3(F)[C@@H](O)C[C@]2(C)[C@@]1(O)C(=O)CO [Dexamethasone, reference compound]",,,,,,,,75.8,394,63.0,338,,,,
"O=C(O)/C=C/c1ccc(O)c(O)c1 [compound 7, Caffeic acid]",45 ± 1.93,49.6 ± 1.33,59.3 ± 2.94,62.3 ± 2.94,19.2 ± 4.97,,78 ± 3.94,,,,,,,,
"O=C(O)c1cc(O)c(O)c(O)c1 [compound 10, gallic acid]",23.8 ± 2.14,29.3 ± 3.12,42.1 ± 3.62,47.6 ± 1.67,,,,,,,,,,,
"CC/C=C\C[C@H]1C(=O)CC[C@@H]1CC(=O)O [compound 11, jasmonic acid]",39.4 ± 2.85,41.4 ± 1.67,57.9 ± 0.61,59.2 ± 2.25,29.4 ± 1.65,21.3 to 29.4,21.3 ± 1.35,,,,,48.9,830,54.2,418
"N[C@@H](Cn1ccc(=O)c(O)c1)C(=O)O [compound 12, L-mimosine]",25.2 ± 2.48,,64.2 ± 2.53,65.8 ± 1.86,19.2 ± 1.53,19.2 to 21.2,21.2 ± 1.36,,,,,60.7,639,16.3,763

# Continued, in another order:
IC50 [3] [µM],IC50 [4] [µM],IC50 [5] [µM],IC50 [6] [µM],"IC50 [7, 9] [µM]","IC50 [7, 10] [µM]",IC50 [8] [µM],Compound,reduction of TNF-α production ([1]; 5 mg/kg p.o.) [%],TNF-α plasma level ([1]; 5 mg/kg p.o.) [pg/mL],reduction of IL-1ß production ([2]; 5 mg/kg p.o.) [%],IL-1ß plasma level ([2]; 5 mg/kg p.o.) [pg/mL],reduction of TNF-α production ([1]; 40 mg/kg p.o.) [%],TNF-α plasma level ([1]; 40 mg/kg p.o.) [pg/mL],reduction of IL-1ß ([2]; 40 mg/kg p.o.) [%],IL-1ß plasma level ([2]; 40 mg/kg p.o.) [pg/mL]
17.3 ± 4.61,23.4 ± 2.67,36.9 ± 3.35,39.5 ± 2.86,,,,"CCOC(=O)c1cc(O)c(O)c(O)c1 [compound 3, ethyl gallate]",,,,,,,,
20.4 ± 2.48,22.2 ± 3.83,35.4 ± 2.34,41.1 ± 1.69,23.4 ± 2.62,23.4 to 25.6,25.6 ± 2.47,"CC(/C=C/C=C(\C)C(=O)O)=C\C=C\C=C(C)\C=C\C=C(/C)C(=O)O [compound 4, crocetin]",,,,,43.6,914,39.8,549
22.4 ± 1.08,25.2 ± 2.56,29.2 ± 3.69,31.2 ± 2.64,27.2 ± 4.51,27.2 to 31.5,31.5 ± 1.25,"CC(/C=C/C=C(\C)C(=O)O[C@@H]1O[C@H](CO[C@@H]2O[C@H](CO)[C@@H](O)[C@H](O)[C@H]2O)[C@@H](O)[C@H](O)[C@H]1O)=C\C=C\C=C(C)\C=C\C=C(/C)C(=O)O[C@@H]1O[C@H](CO[C@@H]2O[C@H](CO)[C@@H](O)[C@H](O)[C@H]2O)[C@@H](O)[C@H](O)[C@H]1O [compound 14, crocin]",,,,,48.4,836,50.2,456
